# Measured values published in ChEMBL document CHEMBL3585281, “Antibacterial Labdane Diterpenoids from Vitex vestita” (2015).
# Columns and labels:
# Type in all cases: functional
# [1] = tested on: Enterococcus hirae; assay: Antibacterial activity against Enterococcus hirae CIP 5855 after 18 hrs by agar dilution method
# Summary of the method: (§1)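 Agar-dilution MIC against Gram-positive strains. Compounds in DMSO, geometric dilutions giving final 100−0.75 mg/L in Mueller Hinton agar. Strains grown 18 h at 37 °C in trypticase soy broth, diluted in sterile water, spotted by Steers inoculator (about 1000 UFC/spot). Plates incubated 18 h at 37 °C; DMSO blank; ofloxacin positive control. MIC = lowest concentration with no visible growth.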
# [2] = tested on: Corynebacterium striatum; assay: Antibacterial activity against Corynebacterium striatum N840 after 18 hrs by agar dilution method; summary of the method: as §1
# [3] = tested on: Bacillus cereus; assay: Antibacterial activity against Bacillus cereus N349 after 18 hrs by agar dilution method; summary of the method: as §1
# [4] = tested on: Staphylococcus aureus; assay: Antibacterial activity against Staphylococcus aureus CRBIP 2121 after 18 hrs by agar dilution method; summary of the method: as §1
# [5] = tested on: Enterococcus faecalis; assay: Antibacterial activity against Enterococcus faecalis N491 after 18 hrs by agar dilution method; summary of the method: as §1
# [6] = tested on: Staphylococcus aureus; assay: Antibacterial activity against Staphylococcus aureus CIP 5710 after 18 hrs by agar dilution method; summary of the method: as §1
# [7] = tested on: Staphylococcus epidermidis; assay: Antibacterial activity against Staphylococcus epidermidis CIP 53124 after 18 hrs by agar dilution method; summary of the method: as §1
# [8] = tested on: Staphylococcus aureus; assay: Antibacterial activity against Staphylococcus aureus CIP 483 after 18 hrs by agar dilution method; summary of the method: as §1
# [9] = tested on: Enterococcus faecalis; assay: Antibacterial activity against Enterococcus faecalis N518 after 18 hrs by agar dilution method; summary of the method: as §1
# [10] = tested on: Enterococcus faecalis; assay: Antibacterial activity against Enterococcus faecalis CIP 104676 after 18 hrs by agar dilution method; summary of the method: as §1
# [11] = tested on: Listeria monocytogenes; assay: Antibacterial activity against Listeria monocytogenes N851 after 18 hrs by agar dilution method; summary of the method: as §1
# [12] = tested on: Staphylococcus intermedius; assay: Antibacterial activity against Staphylococcus intermedius N987 after 18 hrs by agar dilution method; summary of the method: as §1
# [13] = tested on: Mammaliicoccus sciuri; assay: Antibacterial activity against Staphylococcus sciuri N993 after 18 hrs by agar dilution method; summary of the method: as §1
# [14] = tested on: Enterococcus faecium; assay: Antibacterial activity against Enterococcus faecium N490 after 18 hrs by agar dilution method; summary of the method: as §1
# [15] = tested on: Enterococcus faecium; assay: Antibacterial activity against Enterococcus faecium N733 after 18 hrs by agar dilution method; summary of the method: as §1
# [16] = tested on: Enterococcus faecalis; assay: Antibacterial activity against Enterococcus faecalis CIP 103214 after 18 hrs by agar dilution method; summary of the method: as §1
# [17] = tested on: Enterococcus faecium; assay: Antibacterial activity against Enterococcus faecium CIP 107387 after 18 hrs by agar dilution method; summary of the method: as §1
# [18] = tested on: Bacillus cereus; assay: Antibacterial activity against Bacillus cereus CIP 6624 after 18 hrs by agar dilution method; summary of the method: as §1
# [19] = tested on: Enterococcus durans; assay: Antibacterial activity against Enterococcus durans CIP 104999 after 18 hrs by agar dilution method; summary of the method: as §1
# [20] = tested on: Enterococcus casseliflavus; assay: Antibacterial activity against Enterococcus casseliflavus CIP 103018 after 18 hrs by agar dilution method; summary of the method: as §1
# [21] = tested on: Enterococcus faecalis; assay: Antibacterial activity against Enterococcus faecalis N520 after 18 hrs by agar dilution method; summary of the method: as §1
# [22] = tested on: Enterococcus gallinarum; assay: Antibacterial activity against Enterococcus gallinarum N489 after 18 hrs by agar dilution method; summary of the method: as §1
# [23] = tested on: Bacillus spizizenii; assay: Antibacterial activity against Bacillus subtilis ATCC 6633 after 18 hrs by agar dilution method; summary of the method: as §1
# [24] = tested on: Listeria monocytogenes; assay: Antibacterial activity against Listeria monocytogenes N783 after 18 hrs by agar dilution method; summary of the method: as §1
# [25] = tested on: Listeria monocytogenes; assay: Antibacterial activity against Listeria monocytogenes CIP 103575 after 18 hrs by agar dilution method; summary of the method: as §1
# [26] = tested on: Bacillus cereus; assay: Antibacterial activity against Bacillus cereus N190 after 18 hrs by agar dilution method; summary of the method: as §1
# [27] = tested on: Staphylococcus aureus; assay: Antibacterial activity against Staphylococcus aureus CIP 7625 after 18 hrs by agar dilution method; summary of the method: as §1
# [28] = tested on: Staphylococcus aureus; assay: Antibacterial activity against Staphylococcus aureus CIP 53154 after 18 hrs by agar dilution method; summary of the method: as §1
# [29] = tested on: Enterococcus faecium; assay: Antibacterial activity against Enterococcus faecium N507 after 18 hrs by agar dilution method; summary of the method: as §1
# [30] = tested on: Listeria innocua; assay: Antibacterial activity against Listeria innocua E044 after 18 hrs by agar dilution method; summary of the method: as §1
# [31] = tested on: Streptococcus agalactiae; assay: Antibacterial activity against Streptococcus agalactiae CIP 103227 after 18 hrs by agar dilution method; settings: ATCC 13813; summary of the method: as §1
# [32] = tested on: Staphylococcus haemolyticus; assay: Antibacterial activity against Staphylococcus haemolyticus CIP 8156 after 18 hrs by agar dilution method; summary of the method: as §1
# [33] = tested on: Staphylococcus aureus; assay: Antibacterial activity against Staphylococcus aureus ATCC 9144 oxford after 18 hrs by agar dilution method; summary of the method: as §1
# [34] = tested on: Enterococcus gallinarum; assay: Antibacterial activity against Enterococcus gallinarum CIP 105985 after 18 hrs by agar dilution method; summary of the method: as §1
# [35] = tested on: Enterococcus avium; assay: Antibacterial activity against Enterococcus avium CIP 104053 after 18 hrs by agar dilution method; summary of the method: as §1
# [36] = tested on: Staphylococcus saprophyticus; assay: Antibacterial activity against Staphylococcus saprophyticus CIP 76125 after 18 hrs by agar dilution method; summary of the method: as §1
# [37] = tested on: Enterococcus faecium; assay: Antibacterial activity against Enterococcus faecium N823 after 18 hrs by agar dilution method; summary of the method: as §1
# [38] = tested on: Staphylococcus aureus; assay: Antibacterial activity against Staphylococcus aureus ATCC 25923 after 18 hrs by agar dilution method; summary of the method: as §1
# [39] = tested on: Staphylococcus aureus; assay: Antibacterial activity against Staphylococcus aureus CIP 53156 after 18 hrs by agar dilution method; summary of the method: as §1
# [40] = tested on: Listeria monocytogenes; assay: Antibacterial activity against Listeria monocytogenes N836 after 18 hrs by agar dilution method; summary of the method: as §1
# [41] = tested on: Enterococcus casseliflavus; assay: Antibacterial activity against Enterococcus casseliflavus N487 after 18 hrs by agar dilution method; summary of the method: as §1
# [42] = tested on: Enterococcus faecium; assay: Antibacterial activity against Enterococcus faecium CIP 103014 after 18 hrs by agar dilution method; summary of the method: as §1
# [43] = tested on: Staphylococcus saprophyticus; assay: Antibacterial activity against Staphylococcus saprophyticus E260 after 18 hrs by agar dilution method; summary of the method: as §1
# [44] = tested on: Enterococcus gallinarum; assay: Antibacterial activity against Enterococcus gallinarum N492 after 18 hrs by agar dilution method; summary of the method: as §1
# [45] = tested on: Bacillus cereus; assay: Antibacterial activity against Bacillus cereus N258 after 18 hrs by agar dilution method; summary of the method: as §1
# [46] = tested on: Staphylococcus lugdunensis; assay: Antibacterial activity against Staphylococcus lugdunensis ATCC 43809 after 18 hrs by agar dilution method; summary of the method: as §1
sequence,measurement,setting,value
GENTAMICIN,MIC,[1],35 µM
same,MIC,[2],> 278 µM
same,MIC,[3],2000 nM
same,MIC,[4],> 278 µM
same,MIC,[5],> 278 µM
same,MIC,[6],1000 nM
same,MIC,[7],500 nM
same,MIC,[8],1000 nM
same,MIC,[9],70 µM
same,MIC,[10],> 278 µM
same,MIC,[11],1000 nM
same,MIC,[12],139 µM
same,MIC,[13],< 140 nM
same,MIC,[14],> 278 µM
same,MIC,[15],> 278 µM
same,MIC,[16],35 µM
same,MIC,[17],> 278 µM
same,MIC,[18],1000 nM
same,MIC,[19],17 µM
same,MIC,[20],9 µM
same,MIC,[21],> 278 µM
same,MIC,[22],4 µM
same,MIC,[23],300 nM
same,MIC,[24],1000 nM
same,MIC,[25],1000 nM
same,MIC,[26],1000 nM
same,MIC,[27],1000 nM
same,MIC,[28],4 µM
same,MIC,[29],> 278 µM
same,MIC,[30],1000 nM
same,MIC,[31],2000 nM
same,MIC,[32],< 140 nM
same,MIC,[33],500 nM
same,MIC,[34],17 µM
same,MIC,[35],2000 nM
same,MIC,[36],300 nM
same,MIC,[37],> 278 µM
same,MIC,[38],1000 nM
same,MIC,[39],1000 nM
same,MIC,[40],1000 nM
same,MIC,[41],9 µM
same,MIC,[42],17 µM
same,MIC,[43],< 140 nM
same,MIC,[44],17 µM
same,MIC,[45],2000 nM
same,MIC,[46],500 nM
